Assay results from ChEMBL document CHEMBL1127389, “Synthesis and biological activity of 2-hydroxy and 2-alkoxy analogs of 1 alpha,25-dihydroxy-19-norvitamin D3” (1994).
Where “and” joins values, the source holds several entries; their conditions need not be identical. Equal values may be shown once.

Key:
Rattus norvegicus [1] = species on record: Rattus norvegicus; experiment: tested in the vitamin D-deficient rat for the ability to support intestinal absorption of calcium with compound concentration 325 (pmol/d/7 days) expressed as Serum/Mucosal ratio; format: functional
Method in brief: (§1)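 Vitamin D-deficient Holtzman weanling rats were kept 1 week on a 0.47% Ca diet, then on a 0.02% Ca diet. They were given intraperitoneal injections daily for 7 days in 0.1 mL of 95:5 propylene glycol/ethanol, with vehicle controls, and killed 24 h after the last dose. Transport was measured by everted sac of the proximal 10 cm of intestine, as the ratio of sac Ca to final medium Ca (S/M). Groups had at least 6 rats; Student's t-test.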

Rattus norvegicus [2] = species on record: Rattus norvegicus; experiment: tested in the vitamin D-deficient rat for the ability to support intestinal absorption of calcium with compound concentration 130 (pmol/d/7 days) expressed as Serum/Mucosal ratio; format: functional; method in brief: as §1
Rattus norvegicus [3] = species on record: Rattus norvegicus; experiment: Bone calcium-mobilizing activity with compound concentration 325 (pmol/d/7 days); format: functional, organism-based; parameters: unit not given here
Method in brief: (§2)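 Holtzman weanling rats were fed a vitamin D-deficient diet with 0.47% Ca for 1 week, then a 0.02% Ca diet. They received daily intraperitoneal doses in 0.1 mL of 95:5 propylene glycol/ethanol for 7 days; controls got vehicle. Rats were killed 24 h after the last dose. Serum Ca was measured by automatic calcium titrator; on this diet, the rise in serum Ca is taken as bone Ca mobilization. At least 6 rats/group; Student's t-test.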

Rattus norvegicus [4] = species on record: Rattus norvegicus; experiment: Tested in the vitamin D-deficient rat for the ability to support intestinal absorption of calcium with compound concentration 65 (pmol/d/7 days) expressed as Serum/Mucosal ratio; format: functional
Rattus norvegicus [5] = species on record: Rattus norvegicus; experiment: Tested in the vitamin D-deficient rat for the ability to support intestinal absorption of calcium with compound concentration 130 (pmol/d/7 days) expressed as Serum/Mucosal ratio; format: functional
Rattus norvegicus [6] = species on record: Rattus norvegicus; experiment: Tested in the vitamin D-deficient rat for the ability to support intestinal absorption of calcium with compound concentration 325 (pmol/d/7 days) expressed as Serum/Mucosal ratio; format: functional
Rattus norvegicus [7] = species on record: Rattus norvegicus; experiment: Tested in the vitamin D-deficient rat for the ability to support intestinal absorption of calcium with compound concentration 260 (pmol/d/7 days) expressed as Serum/Mucosal ratio; format: functional; method in brief: as §1
Rattus norvegicus [8] = species on record: Rattus norvegicus; experiment: Bone calcium-mobilizing activity with compound concentration 260 (pmol/d/7 days); format: functional, organism-based; method in brief: as §2
Rattus norvegicus [9] = species on record: Rattus norvegicus; experiment: Bone calcium-mobilizing activity with compound concentration 65 (pmol/d/7 days); format: functional, organism-based; method in brief: as §2
Rattus norvegicus [10] = species on record: Rattus norvegicus; experiment: Bone calcium-mobilizing activity with compoundm concentration 130 (pmol/d/7 days); format: functional, organism-based; method in brief: as §2
Rattus norvegicus [11] = species on record: Rattus norvegicus; experiment: Bone calcium-mobilizing activity with compound concentration 130 (pmol/d/7 days); format: functional, organism-based; method in brief: as §2
Rattus norvegicus [12] = species on record: Rattus norvegicus; experiment: tested in the vitamin D-deficient rat for the ability to support intestinal absorption of calcium with compound concentration 65 (pmol/d/7 days) expressed as Serum/Mucosal ratio; format: functional; method in brief: as §1
Rattus norvegicus [13] = species on record: Rattus norvegicus; experiment: Bone calcium-mobilizing activity with concentration 260 (pmol/d/7 days); format: functional, organism-based; method in brief: as §2
Rattus norvegicus [14] = species on record: Rattus norvegicus; experiment: tested in the vitamin D-deficient rat for the ability to support intestinal absorption of calcium with compound concentration 260 (pmol/d/7 days) expressed as Serum/Mucosal ratio; format: functional; method in brief: as §1

In the case of C[C@H](CCCC(C)(C)O)[C@H]1CC[C@H]2/C(=C\C=C3C[C@@H](O)C(O)[C@H](O)C3)CCC[C@]12C (stereo partly specified) [listing 1 of 3 here], the Ratio (Rattus norvegicus [1]) is reported as 5 and the Ratio (Rattus norvegicus [2]) is reported as 5.3.

C[C@H](CCCC(C)(C)O)[C@H]1CC[C@H]2/C(=C/C=C3C[C@@H](O)C(OCCCO)[C@H](O)C3)CCC[C@]12C (stereo partly specified) [listing 1 of 3 here] was tested, and the Ratio (Rattus norvegicus [1]) was 4.3 and the Ratio (Rattus norvegicus [2]) was 3.5.

With C=C1/C(=C/C=C2/CCCC3(C)C2CCC3[C@H](C)CCCC(C)(C)O)C[C@@H](O)C[C@@H]1O (stereo partly specified) the Serum Ca2+ (Rattus norvegicus [3]) was 6.8 and 7.1, the Ratio (Rattus norvegicus [4]) was 8.3 and the Ratio (Rattus norvegicus [5]) was 8 and 7.1. For the same compound, the Ratio (Rattus norvegicus [6]) was 10.5 and 7.8, the Ratio (Rattus norvegicus [7]) was 10.5 and the Serum Ca2+ (Rattus norvegicus [8]) was 5.9.

For C[C@H](CCCC(C)(C)O)[C@H]1CC[C@H]2/C(=C\C=C3C[C@@H](O)C(O)[C@H](O)C3)CCC[C@]12C (stereo partly specified) [listing 2 of 3 here], the Serum Ca2+ (Rattus norvegicus [3]) was 4.2 and 4.1, the Serum Ca2+ (Rattus norvegicus [9]) was 4.2 and the Serum Ca2+ (Rattus norvegicus [10]) was 4.1.

C[C@H](CCCC(C)(C)O)[C@H]1CC[C@H]2/C(=C/C=C3C[C@@H](O)C(OCCCO)[C@H](O)C3)CCC[C@]12C (stereo partly specified) [listing 2 of 3 here] showed a Serum Ca2+ (Rattus norvegicus [3]) of 5.8, a Serum Ca2+ (Rattus norvegicus [11]) of 4.9 and a Serum Ca2+ (Rattus norvegicus [8]) of 4.7.

In the case of C[C@H](CCCC(C)(C)O)[C@H]1CC[C@H]2/C(=C\C=C3C[C@@H](O)C(O)[C@H](O)C3)CCC[C@]12C (stereo partly specified) [listing 3 of 3 here], the Ratio (Rattus norvegicus [1]) is reported as 10.8 and the Ratio (Rattus norvegicus [12]) is reported as 5.8.

Compound C[C@H](CCCC(C)(C)O)[C@H]1CC[C@H]2/C(=C/C=C3C[C@@H](O)C(OCc4ccccc4)[C@H](O)C3)CCC[C@]12C (stereo partly specified) has a Serum Ca2+ (Rattus norvegicus [13]) of 4.6 and a Ratio (Rattus norvegicus [7]) of 11.9.

Work on C[C@H](CCCC(C)(C)O)[C@H]1CC[C@H]2/C(=C/C=C3C[C@@H](O)C(OCCCO)[C@H](O)C3)CCC[C@]12C (stereo partly specified) [listing 3 of 3 here] yielded a Ratio (Rattus norvegicus [14]) of 5.7.
